Measured values reported in ChEMBL document CHEMBL1132958, “Design of monocyclic (1-3) and dicyclic (1-3/4-10) gonadotropin releasing hormone (GnRH) antagonists” (J Med Chem, 2000).
pKi: −log10 of the molar value. Values belong to the compound of their own block, whether it stands above or below them. The source made the active and inactive calls. The rule behind the calls is not given here.

Legend:
Rattus norvegicus [1] = experiment: Evaluated for number of rats ovulating in an in vivo anti-ovulatory assay at dose (1000 microg); 3/8; assay type: functional, organism-based
[2] = target: T1, Gonadotropin-releasing hormone receptor (Rattus norvegicus, UniProt P30969); experiment: Competitive radioligand binding assay for rat Gonadotropin-releasing hormone receptor cells stably transfected in human HEK293
T1 sequence (P30969 whole entry): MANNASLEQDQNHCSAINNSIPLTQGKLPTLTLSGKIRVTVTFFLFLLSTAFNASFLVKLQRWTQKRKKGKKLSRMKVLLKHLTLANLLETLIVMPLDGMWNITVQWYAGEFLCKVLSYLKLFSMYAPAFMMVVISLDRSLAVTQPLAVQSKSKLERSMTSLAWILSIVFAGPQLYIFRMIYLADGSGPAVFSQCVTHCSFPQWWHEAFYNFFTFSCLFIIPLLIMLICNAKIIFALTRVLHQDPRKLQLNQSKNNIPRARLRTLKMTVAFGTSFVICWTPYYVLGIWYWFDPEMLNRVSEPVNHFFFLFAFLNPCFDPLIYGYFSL
How it was run: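 Membranes from HEK-293 cells stably expressing rat GnRH receptor (5% sucrose homogenate; nuclei removed at 3000g, membranes pelleted at 20000g, 4 °C), 7 µg protein in 10 mM Hepes pH 7.5, 150 mM NaCl, 0.1% BSA. Competitor at varying concentrations vs des-Gly10-[125I-Tyr5,DAla6,NMeLeu7,Pro9-NHEt]GnRH (~100 000 cpm), 90 min; PEI-coated GF/C filtration, PBS wash, γ counting. Ki by nonlinear least-squares fit; ≥3 independent experiments, mean ± SEM.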

Rattus norvegicus [3] = experiment: Evaluated for number of rats ovulating in an in vivo anti-ovulatory assay at dose (500 microg); 4/8; assay type: functional, organism-based
Rattus norvegicus [4] = experiment: Evaluated for number of rats ovulating in an in vivo anti-ovulatory assay at dose (250 microg); 5/9; assay type: functional, organism-based
Rattus norvegicus [5] = experiment: Evaluated for number of rats ovulating in an in vivo anti-ovulatory assay at dose (10 microg); 10/10; assay type: functional, organism-based
Rattus norvegicus [6] = experiment: Evaluated for number of rats ovulating in an in vivo anti-ovulatory assay at dose (25 microg); 0/6; assay type: functional, organism-based
Rattus norvegicus [7] = experiment: Evaluated for number of rats ovulating in an in vivo anti-ovulatory assay at dose (100 microg); 2/9; assay type: functional, organism-based
Rattus norvegicus [8] = experiment: Evaluated for number of rats ovulating in an in vivo anti-ovulatory assay at dose (250 microg); 0/6; assay type: functional, organism-based
Rattus norvegicus [9] = experiment: Evaluated for number of rats ovulating in an in vivo anti-ovulatory assay at dose(1000 microg); 7/8; assay type: functional, organism-based
Rattus norvegicus [10] = experiment: Evaluated for number of rats ovulating in an in vivo anti-ovulatory assay at dose(50 microg); 1/4; assay type: functional, organism-based
Rattus norvegicus [11] = experiment: Evaluated for number of rats ovulating in an in vivo anti-ovulatory assay at dose(100 microg); 0/5; assay type: functional, organism-based
Rattus norvegicus [12] = experiment: Evaluated for number of rats ovulating in an in vivo anti-ovulatory assay at dose(25 microg); 3/4; assay type: functional, organism-based
Rattus norvegicus [13] = experiment: Evaluated for number of rats ovulating in an in vivo anti-ovulatory assay at dose(50 microg); 0/6; assay type: functional, organism-based
Rattus norvegicus [14] = experiment: Evaluated for number of rats ovulating in an in vivo anti-ovulatory assay at dose (500 microg); 7/8; assay type: functional, organism-based
Rattus norvegicus [15] = experiment: Evaluated for number of rats ovulating in an in vivo anti-ovulatory assay at dose (25 microg); 5/6; assay type: functional, organism-based
Rattus norvegicus [16] = experiment: Evaluated for number of rats ovulating in an in vivo anti-ovulatory assay at dose (100 microg); 6/11; assay type: functional, organism-based

- pKi [2]: 8.66
Structure (SMILES): CC(=O)NC1CCCNC(=O)CCNC(=O)C[C@@H](C(=O)N[C@@H](CO)C(=O)N[C@@H](Cc2ccc(O)cc2)C(=O)N[C@H](Cc2ccc3ccccc3c2)C(=O)N[C@H](CC(C)C)C(=O)NC(CCCN=C(N)N)C(=O)N2CCC[C@H]2C(=O)N[C@H](C)C(N)=O)NC(=O)[C@@H](Cc2ccc(Cl)cc2)NC1=O (stereo in doubt)
- Activity (Rattus norvegicus [1]): Weak activity

Structure (SMILES): CC(=O)N[C@H]1CC(=O)N[C@H](C)C(=O)N[C@@H](C(=O)N[C@@H](CO)C(=O)N[C@@H](Cc2ccc(O)cc2)C(=O)N[C@H](Cc2ccc3ccccc3c2)C(=O)N[C@H](CC(C)C)C(=O)N[C@@H](CCCN=C(N)N)C(=O)N2CCC[C@H]2C(=O)N[C@H](C)C(N)=O)CCCNC(=O)[C@@H](Cc2ccc(Cl)cc2)NC1=O
- Activity (Rattus norvegicus [3]): Weak activity
- Activity (Rattus norvegicus [4]): Weak activity

Structure (SMILES): CC(=O)N[C@H]1CC(=O)NCC(=O)N[C@@H](C(=O)N[C@@H](CO)C(=O)N[C@@H](Cc2ccc(O)cc2)C(=O)N[C@H](Cc2ccc3ccccc3c2)C(=O)N[C@H](CC(C)C)C(=O)N[C@@H](CCCN=C(N)N)C(=O)N2CCC[C@H]2C(=O)N[C@H](C)C(N)=O)CCCNC(=O)[C@@H](Cc2ccc(Cl)cc2)NC1=O
- Activity (Rattus norvegicus [5]): inactive
- Activity (Rattus norvegicus [6]): Active

Structure (SMILES): CC(=O)N[C@H]1CC(=O)N[C@@H](C)C(=O)N[C@@H](C(=O)N[C@@H](CO)C(=O)N[C@@H](Cc2ccc(O)cc2)C(=O)N[C@H](Cc2ccc3ccccc3c2)C(=O)N[C@H](CC(C)C)C(=O)N[C@@H](CCCN=C(N)N)C(=O)N2CCC[C@H]2C(=O)N[C@H](C)C(N)=O)CCCNC(=O)[C@@H](Cc2ccc(Cl)cc2)NC1=O
- Activity (Rattus norvegicus [7]): Weak activity
- Activity (Rattus norvegicus [8]): Active

Structure (SMILES): CC(=O)N[C@H]1CC(=O)N[C@H](C(=O)N[C@@H](CO)C(=O)N[C@@H](Cc2ccc(O)cc2)C(=O)N[C@H](Cc2ccc3ccccc3c2)C(=O)N[C@H](CC(C)C)C(=O)N[C@@H](CCCN=C(N)N)C(=O)N2CCC[C@H]2C(=O)N[C@H](C)C(N)=O)CNC(=O)[C@@H](Cc2ccc(Cl)cc2)NC1=O
- Activity (Rattus norvegicus [9]): inactive

Structure (SMILES): CC(=O)N[C@H]1CCC(=O)N[C@@H](C(=O)N[C@@H](CO)C(=O)N[C@@H](Cc2ccc(O)cc2)C(=O)N[C@H](Cc2ccc3ccccc3c2)C(=O)N[C@H](CC(C)C)C(=O)N[C@@H](CCCN=C(N)N)C(=O)N2CCC[C@H]2C(=O)N[C@H](C)C(N)=O)CCCCNC(=O)[C@@H](Cc2ccc(Cl)cc2)NC1=O
- Activity (Rattus norvegicus [10]): Active
- Activity (Rattus norvegicus [11]): Active

Structure (SMILES): CC(=O)N[C@H]1CC(=O)NCCC(=O)N[C@@H](C(=O)N[C@@H](CO)C(=O)N[C@@H](Cc2ccc(O)cc2)C(=O)N[C@H](Cc2ccc3ccccc3c2)C(=O)N[C@H](CC(C)C)C(=O)N[C@@H](CCCN=C(N)N)C(=O)N2CCC[C@H]2C(=O)N[C@H](C)C(N)=O)CNC(=O)[C@@H](Cc2ccc(Cl)cc2)NC1=O
- Activity (Rattus norvegicus [12]): inactive
- Activity (Rattus norvegicus [13]): Active

Structure (SMILES): CC(=O)N[C@H]1CC(=O)N[C@@H](C)C(=O)N[C@@H](C(=O)N[C@@H](CO)C(=O)N[C@@H](Cc2ccc(O)cc2)C(=O)N[C@H](CCCN=C(N)N)C(=O)N[C@H](CC(C)C)C(=O)N[C@@H](CCCN=C(N)N)C(=O)N2CCC[C@H]2C(=O)N[C@H](C)C(N)=O)CCCNC(=O)[C@@H](Cc2ccc(Cl)cc2)NC1=O
- Activity (Rattus norvegicus [14]): inactive

Structure (SMILES): CC(=O)N[C@H]1CC(=O)NCCCC(=O)N[C@@H](C(=O)N[C@@H](CO)C(=O)N[C@@H](Cc2ccc(O)cc2)C(=O)N[C@H](Cc2ccc3ccccc3c2)C(=O)N[C@H](CC(C)C)C(=O)N[C@@H](CCCN=C(N)N)C(=O)N2CCC[C@H]2C(=O)N[C@H](C)C(N)=O)CNC(=O)[C@@H](Cc2ccc(Cl)cc2)NC1=O
- Activity (Rattus norvegicus [15]): inactive
- Activity (Rattus norvegicus [16]): Weak activity
